Data from ChEMBL document CHEMBL1121571, “Cytotoxic and antitumor properties of bleomycin and several of its metal complexes” (J Med Chem, 1980).

Columns and labels:
Format in all cases: functional, organism-based
[1] = species: Mus musculus; test: Tested for the inhibition of DNA synthesis against blenoxane at 80 nm of drug/mg of cell protein in mice; parameters: scale not given: the % may be the effect or the level left
Procedure, shortened: (§1)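 Ehrlich ascites cells from a donor mouse, in fresh MEM at 5 × 10⁶ cells/mL, were exposed to drug for 60 min at 37 °C with gentle shaking. They were then washed once, resuspended in fresh MEM and given [³H]thymidine (final thymidine about 8.6 × 10⁻⁸ M) for 20 min. DNA synthesis was read as perchloric acid-precipitable label. Values are % of control ± SD over three trials.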

[2] = species: Mus musculus; test: Tested for the thymidine uptake against blenoxane at 4 nm of drug/mg of cell protein in mice
[3] = species: Mus musculus; test: Tested for the thymidine uptake against blenoxane at 80 nm of drug/mg of cell protein in mice; procedure, shortened: as §1
[4] = species: Mus musculus; test: Tested for the thymidine uptake against blenoxane at 40 nm of drug/mg of cell protein in mice; procedure, shortened: as §1
[5] = species: Mus musculus; test: Tested for the thymidine uptake against blenoxane at 10 nm of drug/mg of cell protein in mice; procedure, shortened: as §1
[6] = species: Mus musculus; test: Tested for the inhibition of DNA synthesis against blenoxane at 40 nm of drug/mg of cell protein in mice; parameters: scale not given: the % may be the effect or the level left; procedure, shortened: as §1
[7] = species: Mus musculus; test: Tested for the inhibition of DNA synthesis against blenoxane at 4 nm of drug/mg of cell protein in mice; parameters: scale not given: the % may be the effect or the level left
Procedure, shortened: (§2)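 Culture-adapted Ehrlich cells were incubated 60 min with […] (4 nmol/mg cell protein) in the presence of serum. [³H]dThd incorporation into DNA was measured at the end of the 60 min. Values are expressed relative to untreated control.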

[8] = species: Mus musculus; test: Tested for the inhibition of DNA synthesis against blenoxane at 10 nm of drug/mg of cell protein in mice; parameters: scale not given: the % may be the effect or the level left; procedure, shortened: as §1
[9] = species: Mus musculus; test: Tested for the inhibition of DNA synthesis against cu-blenoxane at 80 nm of drug/mg of cell protein in mice; parameters: scale not given: the % may be the effect or the level left; procedure, shortened: as §1
[10] = species: Mus musculus; test: Tested for the thymidine uptake against cu-blenoxane at 10 nm of drug/mg of cell protein in mice; procedure, shortened: as §1
[11] = species: Mus musculus; test: Tested for the thymidine uptake against cu-blenoxane at 40 nm of drug/mg of cell protein in mice; procedure, shortened: as §1
[12] = species: Mus musculus; test: Tested for the thymidine uptake against cu-blenoxane at 80 nm of drug/mg of cell protein in mice; procedure, shortened: as §1
[13] = species: Mus musculus; test: Tested for the inhibition of DNA synthesis against cu-blenoxane at 10 nm of drug/mg of cell protein in mice; parameters: scale not given: the % may be the effect or the level left; procedure, shortened: as §1
[14] = species: Mus musculus; test: Tested for the thymidine uptake against cu-blenoxane at 4 nm of drug/mg of cell protein in mice
[15] = species: Mus musculus; test: Tested for the inhibition of DNA synthesis against cu-blenoxane at 4 nm of drug/mg of cell protein in mice; parameters: scale not given: the % may be the effect or the level left; procedure, shortened: as §2
[16] = species: Mus musculus; test: Tested for the inhibition of DNA synthesis against cu-blenoxane at 40 nm of drug/mg of cell protein in mice; parameters: scale not given: the % may be the effect or the level left; procedure, shortened: as §1

Substance	Control [1] [%]	Control [2] [%]	Control [3] [%]	Control [4] [%]	Control [5] [%]	Control [6] [%]	Control [7] [%]	Control [8] [%]	Control [9] [%]	Control [10] [%]	Control [11] [%]	Control [12] [%]	Control [13] [%]	Control [14] [%]	Control [15] [%]	Control [16] [%]
BLEOMYCIN	40.1	86	61.9	69.8	79.1	56.4	67.9	66.1	–	–	–	–	–	–	–	–
cu-blenoxane	–	–	–	–	–	–	–	–	51.3	83.5	71.2	68.4	61.5	94.9	86.8	55.3
